Test results: ChEMBL document CHEMBL4834399, “Pharmacokinetics of Eleven Kratom Alkaloids Following an Oral Dose of Either Traditional or Commercial Kratom Products in Rats” (J Nat Prod, 2021)

What was measured:
[1] = Stability of the compound in rat plasma assessed as drug recovery; format: ADME, cell-free
[2] = Stability of the compound in water-methanol mixture (1:1) assessed as drug recovery; format: physicochemical; conditions: buffer
[3] = AUC(0 to 24 hrs) in Sprague-Dawley rat plasma at 9.6 mg/kg, po administered as OPMS liquid formulation measured for 24 hrs by UPLC-MS/MS analysis; format: ADME, organism-based; design: route oral, time 24 hrs, dose 9.6 mg/kg
[4] = Dose normalized AUC(0 to 24 hrs) in Sprague-Dawley rat plasma at 5.73 mg/kg, po administered as LKT formulation measured for 24 hrs by UPLC-MS/MS analysis; format: ADME, organism-based; conditions: in vivo
[5] = biological target: Cytochrome P450 2D6 (Homo sapiens, UniProt P10635); experiment: Inhibition of CYP2D6 in human liver microsomes assessed as inhibition of dextromethorphan O-demethylation using dextromethorphan as substrate preincubated for 5 mins followed by NADPH addition by UPLC-MS/MS analysis; format: ADME
[6] = AUC(0 to 24 hrs) in Sprague-Dawley rat plasma at 5.73 mg/kg, po administered as LKT formulation measured for 24 hrs by UPLC-MS/MS analysis; format: ADME, organism-based; design: route oral, time 24 hrs, dose 5.73 mg/kg
[7] = Dose normalized Cmax in Sprague-Dawley rat plasma at 9.6 mg/kg, po administered as OPMS liquid formulation measured for 24 hrs by UPLC-MS/MS analysis; format: ADME, organism-based; conditions: in vivo
In short: (§1)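 Jugular-cannulated male SD rats (225 ± 25 g, n = 4) were fasted 12–16 h and given one oral gavage of LKT (366 mg/kg) or OPMS liquid (0.8 mL/kg) in water at 4 mL/kg, with dosing normalized to MTG human equivalent dose. Plasma was sampled from predose to 24 h and measured by UPLC–MS/MS (LLOQ 1 ng/mL). Cmax and Tmax were read from the observed data; Cmax/dose was also reported. Mean ± SEM.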

[8] = Cmax in Sprague-Dawley rat plasma at 5.73 mg/kg, po administered as LKT formulation measured for 24 hrs by UPLC-MS/MS analysis; format: ADME, organism-based; design: route oral, dose 5.73 mg/kg, time 24 hrs; in short: as §1
[9] = rat, in vivo, po, 5.73 mg/kg, 24 h
[10] = Tmax in Sprague-Dawley rat plasma at 5.73 mg/kg, po administered as LKT formulation measured for 24 hrs by UPLC-MS/MS analysis; format: ADME, organism-based; in short: as §1
[11] = Dose normalized Cmax in Sprague-Dawley rat plasma at 5.73 mg/kg, po administered as LKT formulation measured for 24 hrs by UPLC-MS/MS analysis; format: ADME, organism-based; conditions: in vivo; in short: as §1
[12] = Cmax in Sprague-Dawley rat plasma at 9.6 mg/kg, po administered as OPMS liquid formulation measured for 24 hrs by UPLC-MS/MS analysis; format: ADME, organism-based; design: route oral, dose 9.6 mg/kg, time 24 hrs; in short: as §1
[13] = Dose normalized Cmax in rat plasma at 20 mg/kg, po administered as LKT formulation; format: ADME, organism-based; conditions: in vivo
[14] = rat, in vivo, po, 9.6 mg/kg, 24 h
[15] = Tmax in Sprague-Dawley rat plasma at 9.6 mg/kg, po administered as OPMS liquid formulation measured for 24 hrs by UPLC-MS/MS analysis; format: ADME, organism-based; in short: as §1
[16] = Dose normalized AUC in rat plasma at 20 mg/kg, po administered as LKT formulation; format: ADME, organism-based; conditions: in vivo
[17] = Dose normalized AUC(0 to 24 hrs) in Sprague-Dawley rat plasma at 9.6 mg/kg, po administered as OPMS liquid formulation measured for 24 hrs by UPLC-MS/MS analysis; format: ADME, organism-based; conditions: in vivo
[18] = Tmax in Sprague-Dawley rat plasma at 2.24 mg/kg, po administered as OPMS liquid formulation measured for 24 hrs by UPLC-MS/MS analysis; format: ADME, organism-based; in short: as §1
[19] = AUC(0 to 24 hrs) in Sprague-Dawley rat plasma at 2.03 mg/kg, po administered as LKT formulation measured for 24 hrs by UPLC-MS/MS analysis; format: ADME, organism-based; design: route oral, time 24 hrs, dose 2.03 mg/kg
[20] = Dose normalized Cmax in Sprague-Dawley rat plasma at 2.24 mg/kg, po administered as OPMS liquid formulation measured for 24 hrs by UPLC-MS/MS analysis; format: ADME, organism-based; conditions: in vivo; in short: as §1
[21] = Dose normalized AUC(0 to 24 hrs) in Sprague-Dawley rat plasma at 2.03 mg/kg, po administered as LKT formulation measured for 24 hrs by UPLC-MS/MS analysis; format: ADME, organism-based; conditions: in vivo
[22] = Dose normalized AUC(0 to 24 hrs) in Sprague-Dawley rat plasma at 2.24 mg/kg, po administered as OPMS liquid formulation measured for 24 hrs by UPLC-MS/MS analysis; format: ADME, organism-based; conditions: in vivo
[23] = Cmax in Sprague-Dawley rat plasma at 2.24 mg/kg, po administered as OPMS liquid formulation measured for 24 hrs by UPLC-MS/MS analysis; format: ADME, organism-based; design: route oral, dose 2.24 mg/kg, time 24 hrs; in short: as §1
[24] = Dose normalized Cmax in Sprague-Dawley rat plasma at 2.03 mg/kg, po administered as LKT formulation measured for 24 hrs by UPLC-MS/MS analysis; format: ADME, organism-based; conditions: in vivo; in short: as §1
[25] = Cmax in Sprague-Dawley rat plasma at 2.03 mg/kg, po administered as LKT formulation measured for 24 hrs by UPLC-MS/MS analysis; format: ADME, organism-based; design: route oral, dose 2.03 mg/kg, time 24 hrs; in short: as §1
[26] = Tmax in Sprague-Dawley rat plasma at 2.03 mg/kg, po administered as LKT formulation measured for 24 hrs by UPLC-MS/MS analysis; format: ADME, organism-based; in short: as §1
[27] = AUC(0 to 24 hrs) in Sprague-Dawley rat plasma at 2.24 mg/kg, po administered as OPMS liquid formulation measured for 24 hrs by UPLC-MS/MS analysis; format: ADME, organism-based; design: route oral, time 24 hrs, dose 2.24 mg/kg
[28] = Cmax in Sprague-Dawley rat plasma at 1.77 mg/kg, po administered as OPMS liquid formulation measured for 24 hrs by UPLC-MS/MS analysis; format: ADME, organism-based; design: route oral, time 24 hrs, dose 1.77 mg/kg; in short: as §1
[29] = Plasma concentration in Sprague-Dawley rat at 1.1 mg/kg, po administered as LKT formulation measured within 1 hrs by UPLC-MS/MS analysis; format: ADME, organism-based; in short: as §1
[30] = Tmax in Sprague-Dawley rat plasma at 1.77 mg/kg, po administered as OPMS liquid formulation measured for 24 hrs by UPLC-MS/MS analysis; format: ADME, organism-based; in short: as §1
[31] = Cmax in Sprague-Dawley rat plasma at 1.1 mg/kg, po administered as LKT formulation measured for 24 hrs by UPLC-MS/MS analysis; format: ADME, organism-based; design: route oral, dose 1.1 mg/kg, time 24 hrs; in short: as §1
[32] = Plasma concentration in Sprague-Dawley rat at 1.77 mg/kg, po administered as OPMS liquid formulation measured within 1 hrs by UPLC-MS/MS analysis; format: ADME, organism-based; in short: as §1
[33] = Tmax in Sprague-Dawley rat plasma at 1.1 mg/kg, po administered as LKT formulation measured for 24 hrs by UPLC-MS/MS analysis; format: ADME, organism-based; in short: as §1

Chain of Cytochrome P450 2D6 (P10635 whole entry): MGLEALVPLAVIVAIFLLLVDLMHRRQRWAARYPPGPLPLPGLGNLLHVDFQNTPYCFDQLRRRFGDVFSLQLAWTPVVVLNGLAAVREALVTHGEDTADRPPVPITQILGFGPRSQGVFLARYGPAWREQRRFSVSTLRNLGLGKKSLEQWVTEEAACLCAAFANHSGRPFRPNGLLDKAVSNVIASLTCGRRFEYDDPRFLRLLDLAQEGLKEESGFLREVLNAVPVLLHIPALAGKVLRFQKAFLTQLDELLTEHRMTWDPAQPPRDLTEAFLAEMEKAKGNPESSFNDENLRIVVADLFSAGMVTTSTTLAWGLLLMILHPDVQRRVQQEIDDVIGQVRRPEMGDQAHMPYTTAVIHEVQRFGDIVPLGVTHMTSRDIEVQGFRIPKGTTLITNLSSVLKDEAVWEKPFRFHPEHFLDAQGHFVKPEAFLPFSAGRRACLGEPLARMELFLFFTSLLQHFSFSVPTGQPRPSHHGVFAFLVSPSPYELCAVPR

COC(=O)C1=CO[C@@H](C)[C@H]2CN3CC[C@]4(C(=O)Nc5ccccc54)[C@@H]3C[C@H]12
Drug recovery [1]: > 90% | Drug recovery [2]: > 80%

CC[C@@H]1CN2CCc3c([nH]c4cccc(OC)c34)[C@@H]2C[C@@H]1/C(=C\OC)C(=O)OC
Drug recovery [1]: > 90% | AUC(0-t) at 24 h [3]: 1310 ng·h/mL | AUC/dose [4]: 83.7 kg·ng·h/mL/mg | Ki [5]: 1100 nM | AUC(0-t) at 24 h [6]: 480 ng·h/mL | Cmax/dose [7]: 11.7 kg·ng/mL/mg | Drug recovery [2]: > 80% | Cmax [8]: 63.8 ng/mL | Drug metabolism [9]: 3.4% | Tmax [10]: 1.3 h | Cmax/dose [11]: 11.1 kg·ng/mL/mg | Cmax [12]: 112 ng/mL | Cmax/dose [13]: 46.5 ng/mL | Drug metabolism [14]: 3.1% | Tmax [15]: 3.1 h | AUC/dose [16]: 213.1 kg·ng·h/mL/mg | AUC/dose [17]: 136.1 kg·ng·h/mL/mg

CC[C@@H]1CN2CCc3c([nH]c4cccc(OC)c34)[C@H]2C[C@@H]1/C(=C\OC)C(=O)OC
Drug recovery [1]: > 90% | Tmax [18]: 3.2 h | Drug recovery [2]: > 80% | AUC(0-t) at 24 h [19]: 107 ng·h/mL | Cmax/dose [20]: 10.8 kg·ng/mL/mg | AUC/dose [21]: 52.9 kg·ng·h/mL/mg | AUC/dose [22]: 101.2 kg·ng·h/mL/mg | Cmax [23]: 23.8 ng/mL | Cmax/dose [24]: 10.4 kg·ng/mL/mg | Cmax [25]: 21.1 ng/mL | Tmax [26]: 1.8 h | AUC(0-t) at 24 h [27]: 223 ng·h/mL

C=C[C@H]1CN2CCc3c([nH]c4cccc(OC)c34)[C@@H]2C[C@@H]1/C(=C\OC)C(=O)OC
Drug recovery [1]: > 90% | Cmax [28]: 2 ng/mL | concentration at 1 h [29]: < 1 ng/mL | Drug recovery [2]: > 80% | Tmax [30]: 5 min | Cmax [31]: 5.3 ng/mL | concentration at 1 h [32]: < 1 ng/mL | Tmax [33]: 0.167 h

CC[C@@H]1CN2CC[C@@]3(C(=O)Nc4cccc(O)c43)[C@H]2C[C@@H]1/C(=C\OC)C(=O)OC
Drug recovery [1]: > 90% | Drug recovery [2]: > 80%
